ChEMBL document CHEMBL5038664, “Thieno[2,3-d]pyrimidine-Based Positive Allosteric Modulators of Human Mas-Related G Protein-Coupled Receptor X1 (MRGPRX1)” (J Med Chem, 2022)
Active and inactive are the calls of the source. The rule behind the calls is not given here.

System: not listed separately
Test: Acute toxicity in mouse expressing MRGPRX1 assessed as impaired exploratory activity at 100 mg/kg, po by open field test
Assay type: organism-based
Conditions: in vivo
Procedure, shortened: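 Naïve humanized MRGPRX1 mice were dosed at 100 mg/kg po, with vehicle-treated mice as a parallel group. Exploratory performance in an open field test was compared with each animal's pre-drug values.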

Row | Compound | Activity
1 | CC(C)(C)c1sc2ncnc(Oc3ccccc3OC(F)(F)F)c2c1-c1ccc(Cl)c(Cl)c1 | Non-Toxic

Target: T1, Mas-related G-protein coupled receptor member X2 (Homo sapiens) (UniProt Q96LB1)
T1 sequence (whole entry): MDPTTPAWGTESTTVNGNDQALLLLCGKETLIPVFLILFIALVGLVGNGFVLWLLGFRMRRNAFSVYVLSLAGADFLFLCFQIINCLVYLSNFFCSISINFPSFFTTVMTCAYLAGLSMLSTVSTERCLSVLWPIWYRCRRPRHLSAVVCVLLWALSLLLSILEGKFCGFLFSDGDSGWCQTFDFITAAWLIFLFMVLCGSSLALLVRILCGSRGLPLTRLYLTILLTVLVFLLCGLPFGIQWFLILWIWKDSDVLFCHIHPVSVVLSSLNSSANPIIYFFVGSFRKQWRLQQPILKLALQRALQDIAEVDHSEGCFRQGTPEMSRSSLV
Test: Positive allosteric modulator activity at human MRGPRX2 transfected in HEK293 cells at 5 uM in presence of C48/80 by Fluo-4 AM-based FLIPR assay
Assay type: cell-based
Conditions: not given
Procedure, shortened: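 MRGPRX2 stably expressed in HEK293 cells; compound tested with an EC20 level of the orthosteric agonist C48/80, calcium response detected with Fluo-4 AM.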

Row | Compound | Activity
2 | CC(C)(C)c1sc2ncnc(Oc3ccccc3OC(F)(F)F)c2c1-c1ccc(Cl)c(Cl)c1 | inactive

System: Mus musculus
Test: Analgesic activity in mouse model of sciatic nerve chronic constriction injury-induced neuropathic pain assessed as increase in contralateral paw withdrawal latency at 100 mg/kg, po measured at 2 hrs post drug on day 26 post injury by Hargreaves test
Assay type: functional, organism-based
Conditions: not given
Procedure, shortened: (§1)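 Humanized MRGPRX1 mice, both sexes, 2–3 months old, 20–30 g, sciatic nerve CCI. Given 100 mg/kg orally (n=4–5/group, vehicle comparator). Heat withdrawal latency by Hargreaves test on days 12 and 26 post-CCI, compared with pre-drug and vehicle; two-way mixed-model ANOVA with Bonferroni test, mean + SD.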

Row | Compound | Activity
3 | CC(C)(C)c1sc2ncnc(Oc3ccccc3OC(F)(F)F)c2c1-c1ccc(Cl)c(Cl)c1 | inactive

System: Mus musculus
Test: Analgesic activity in mouse model of sciatic nerve chronic constriction injury-induced neuropathic pain assessed as increase in contralateral paw withdrawal latency at 100 mg/kg, po measured at 1 and 2 hrs on day 12 post injury by Hargreaves test
Assay type: functional, organism-based
Conditions: time 12.0 day
Procedure, shortened: as §1

Row | Compound | Activity
4 | CC(C)(C)c1sc2ncnc(Oc3ccccc3OC(F)(F)F)c2c1-c1ccc(Cl)c(Cl)c1 | inactive

System: not listed separately
Test: Metabolic stability in human microsome assessed as compound remaining measured after 60 min in presence of NADPH regenerating system by LC-MS/MS analysis
Assay type: ADME, Liver
Conditions: microsomes, 1 h

Row | Compound | Stability [%]
5 | CC(C)(C)c1sc2ncnc(Oc3ccccc3F)c2c1-c1ccc(F)cc1 | 88
6 | Fc1ccccc1Oc1ncnc2scc(C(F)(F)F)c12 | < 5
7 | CC(C)(C)c1sc2ncnc(Oc3ccccc3OC(F)(F)F)c2c1-c1ccc(Cl)c(Cl)c1 | > 95

The next lines start with the values.

Row | Stability [%] | Compound
8 | 78 | CC(C)(C)c1sc2ncnc(Oc3ccccc3F)c2c1-c1ccccc1
9 | 61 | CC(C)(C)c1cc2c(Oc3ccccc3F)ncnc2s1
10 | > 95 | CC(C)(C)c1sc2ncnc(Oc3ccccc3OC(F)(F)F)c2c1-c1ccc(F)cc1
11 | < 5 | Cc1sc2ncnc(Oc3ccccc3F)c2c1C

System: not listed separately
Test: Tmax in CD1 mouse plasma at 100 mg/kg, po measured upto 6 hrs by LC-MS/MS analysis
Assay type: ADME, organism-based
Conditions: in vivo
Procedure, shortened: (§2)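 Male CD-1 mice (25–30 g, n=3 per time point) dosed 100 mg/kg by oral gavage in 5% dimethylacetamide/10% Cremophor EL/10% Tween80/25% PEG400/50% water. Killed at 0.25–6 h; cardiac-puncture plasma, brain and spinal cord collected. Acetonitrile extraction with losartan internal standard, LC/MS/MS; calibration 0.01–10 nmol/mL, 1/x weighting. Tissue-to-plasma ratios by AUC.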

Row | Compound | Tmax [h]
12 | CC(C)(C)c1sc2ncnc(Oc3ccccc3OC(F)(F)F)c2c1-c1ccc(Cl)c(Cl)c1 | 1

Target: T2, Mas-related G-protein coupled receptor member X1 (Homo sapiens, UniProt Q96LB2)
T2 sequence (Q96LB2 whole entry): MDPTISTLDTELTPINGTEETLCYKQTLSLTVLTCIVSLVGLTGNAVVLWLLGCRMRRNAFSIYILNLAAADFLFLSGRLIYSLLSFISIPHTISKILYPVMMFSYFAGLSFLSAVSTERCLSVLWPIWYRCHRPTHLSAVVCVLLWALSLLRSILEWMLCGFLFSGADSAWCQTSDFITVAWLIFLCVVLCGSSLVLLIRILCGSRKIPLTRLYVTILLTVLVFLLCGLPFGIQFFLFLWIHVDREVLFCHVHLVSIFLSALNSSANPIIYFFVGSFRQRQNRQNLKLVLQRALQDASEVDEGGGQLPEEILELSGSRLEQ
Test: Agonist activity at human MRGPRX1 expressed in HEK293 cells upto 100 uM in absence of BAM8-22 by Fluo-dye based FLIPR assay
Assay type: functional, cell-based
Conditions: dose microM <=100
Procedure, shortened: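 Human MRGPRX1 stably expressed in HEK293 cells, 25,000 cells/well, 2 days. Loaded with 2 µM Fluo-4 AM and 1% Trypan Red in HBSS for 50 min at 37°C, then 10 min at room temperature. Serially diluted compound in HBSS added; FLIPR imaging 2 min, signal taken as maximum minus minimum fluorescence.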

Row | Compound | Activity
13 | CC(C)(C)c1sc2ncnc(Oc3ccccc3OC(F)(F)F)c2c1-c1ccc(Cl)c(Cl)c1 | inactive

Target: T2, Mas-related G-protein coupled receptor member X1
Test: Positive allosteric modulator activity at human MRGPRX1 transfected in HEK293 cells in presence of BAM8-22 by Fulo4AM dye based FLIPR assay
Assay type: cell-based
Conditions: not given

Row | Compound | EC50 [nM]
14 | Fc1ccccc1Oc1ncnc2sccc12 | 4200
15 | Cc1sc2ncnc(Oc3ccc(C(F)(F)F)cc3)c2c1C | > 100000
16 | Fc1ccccc1Oc1ncnc2scc(C(F)(F)F)c12 | 2100

Now from value to compound:

Row | EC50 [nM] | Compound
17 | 1100 | Cc1sc2ncnc(Oc3ccc(F)cc3)c2c1C
18 | 340 | CC(C)(C)c1sc2ncnc(Oc3ccccc3F)c2c1-c1ccccc1
19 | 320 | CC(C)(C)c1cc2c(Oc3ccccc3F)ncnc2s1
20 | 230 | CC(C)(C)c1sc2ncnc(Oc3ccccc3OC(F)(F)F)c2c1-c1ccc(F)cc1
21 | 220 | Cc1sc2ncnc(Oc3ccccc3F)c2c1C

System: not listed separately
Test: Ratio of AUClast in CD1 mouse brain to plasma at 100 mg/kg, po measured upto 6 hrs by LC-MS/MS analysis
Assay type: ADME, organism-based
Conditions: not given
Procedure, shortened: as §2

Row | Compound | Kp at 6 h
22 | CC(C)(C)c1sc2ncnc(Oc3ccccc3OC(F)(F)F)c2c1-c1ccc(Cl)c(Cl)c1 | 2.2

System: not listed separately
Test: Acute toxicity in mouse expressing MRGPRX1 at 100 mg/kg, po measured upto 1.5 hrs by rotarod test
Assay type: organism-based
Conditions: in vivo
Procedure, shortened: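 Motor coordination was measured by rotarod in naïve humanized MRGPRX1 mice after 100 mg/kg po. Performance was compared with a vehicle-treated group and with pre-treatment values.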

Row | Compound | Activity
23 | CC(C)(C)c1sc2ncnc(Oc3ccccc3OC(F)(F)F)c2c1-c1ccc(Cl)c(Cl)c1 | Non-Toxic

System: not listed separately
Test: Metabolic stability in human microsome assessed as compound remaining measured after 30 min in presence of NADPH regenerating system by LC-MS/MS analysis
Assay type: ADME, Liver
Conditions: microsomes, 0.5 h

Row | Compound | Stability [%]
24 | CC(C)(C)c1sc2ncnc(Oc3ccccc3F)c2c1-c1ccc(F)cc1 | > 95
25 | Fc1ccccc1Oc1ncnc2scc(C(F)(F)F)c12 | 40
26 | CC(C)(C)c1sc2ncnc(Oc3ccccc3OC(F)(F)F)c2c1-c1ccc(Cl)c(Cl)c1 | > 95

More lines, now with the values ahead:

Row | Stability [%] | Compound
27 | 75 | CC(C)(C)c1cc2c(Oc3ccccc3F)ncnc2s1
28 | > 95 | CC(C)(C)c1sc2ncnc(Oc3ccccc3OC(F)(F)F)c2c1-c1ccc(F)cc1
29 | < 5 | Cc1sc2ncnc(Oc3ccccc3F)c2c1C

System: not listed separately
Test: Acute toxicity in mouse expressing MRGPRX1 assessed as itching by measuring spontaneous scratching bouts at 100 mg/kg, po measured upto 1 hr
Assay type: organism-based
Conditions: in vivo
Procedure, shortened: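 Awake, free-moving humanized MRGPRX1 mice (human MRGPRX1 expressed in nociceptive DRG neurons in place of murine MrgprC11) were dosed orally at 100 mg/kg. Spontaneous behaviour was video-recorded for 0–1 h after dosing, and scratch bouts were counted and compared with vehicle-treated mice.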

Row | Compound | Activity
30 | CC(C)(C)c1sc2ncnc(Oc3ccccc3OC(F)(F)F)c2c1-c1ccc(Cl)c(Cl)c1 | Non-Toxic

System: Mus musculus
Test: Analgesic activity in mouse model of sciatic nerve chronic constriction injury-induced neuropathic pain assessed as increase in ipsilateral paw withdrawal latency at 100 mg/kg, po measured at 2 hrs post drug on day 26 post injury by Hargreaves test
Assay type: functional, organism-based
Conditions: not given
Procedure, shortened: as §1

Row | Compound | Activity
31 | CC(C)(C)c1sc2ncnc(Oc3ccccc3OC(F)(F)F)c2c1-c1ccc(Cl)c(Cl)c1 | Active

System: not listed separately
Test: Metabolic stability in mouse microsome assessed as compound remaining measured after 60 min in presence of NADPH regenerating system by LC-MS/MS analysis
Assay type: ADME, Liver
Conditions: microsomes, 1 h

Row | Compound | Stability [%]
32 | CC(C)(C)c1sc2ncnc(Oc3ccccc3F)c2c1-c1ccc(F)cc1 | < 5
33 | Fc1ccccc1Oc1ncnc2scc(C(F)(F)F)c12 | < 5
34 | CC(C)(C)c1sc2ncnc(Oc3ccccc3OC(F)(F)F)c2c1-c1ccc(Cl)c(Cl)c1 | 25

Other lines, results leading:

Row | Stability [%] | Compound
35 | < 5 | CC(C)(C)c1sc2ncnc(Oc3ccccc3F)c2c1-c1ccccc1
36 | < 5 | CC(C)(C)c1cc2c(Oc3ccccc3F)ncnc2s1
37 | 5 | CC(C)(C)c1sc2ncnc(Oc3ccccc3OC(F)(F)F)c2c1-c1ccc(F)cc1
38 | < 5 | Cc1sc2ncnc(Oc3ccccc3F)c2c1C

System: not listed separately
Test: Ratio of AUClast in CD1 mouse spinal cord to plasma at 100 mg/kg, po measured upto 6 hrs by LC-MS/MS analysis
Assay type: ADME, organism-based
Conditions: not given
Procedure, shortened: as §2

Row | Compound | Kp at 6 h
39 | CC(C)(C)c1sc2ncnc(Oc3ccccc3OC(F)(F)F)c2c1-c1ccc(Cl)c(Cl)c1 | 12.7

System: not listed separately
Test: Tmax in CD1 mouse brain at 100 mg/kg, po measured upto 6 hrs by LC-MS/MS analysis
Assay type: ADME, organism-based
Conditions: in vivo
Procedure, shortened: as §2

Row | Compound | Tmax [h]
40 | CC(C)(C)c1sc2ncnc(Oc3ccccc3OC(F)(F)F)c2c1-c1ccc(Cl)c(Cl)c1 | 1

System: Mus musculus
Test: Analgesic activity in mouse model of sciatic nerve chronic constriction injury-induced neuropathic pain assessed as increase in ipsilateral paw withdrawal latency at 100 mg/kg, po measured at 1 and 2 hrs on day 12 post injury by Hargreaves test
Assay type: functional, organism-based
Conditions: time 12.0 day
Procedure, shortened: as §1

Row | Compound | Activity
41 | CC(C)(C)c1sc2ncnc(Oc3ccccc3OC(F)(F)F)c2c1-c1ccc(Cl)c(Cl)c1 | Active

System: not listed separately
Test: Tmax in CD1 mouse spinal cord at 100 mg/kg, po measured upto 6 hrs by LC-MS/MS analysis
Assay type: ADME, organism-based
Conditions: in vivo
Procedure, shortened: as §2

Row | Compound | Tmax [h]
42 | CC(C)(C)c1sc2ncnc(Oc3ccccc3OC(F)(F)F)c2c1-c1ccc(Cl)c(Cl)c1 | 1

Target: hERG (KCNH2) (Homo sapiens, UniProt Q12809)
Sequence (Q12809 whole entry): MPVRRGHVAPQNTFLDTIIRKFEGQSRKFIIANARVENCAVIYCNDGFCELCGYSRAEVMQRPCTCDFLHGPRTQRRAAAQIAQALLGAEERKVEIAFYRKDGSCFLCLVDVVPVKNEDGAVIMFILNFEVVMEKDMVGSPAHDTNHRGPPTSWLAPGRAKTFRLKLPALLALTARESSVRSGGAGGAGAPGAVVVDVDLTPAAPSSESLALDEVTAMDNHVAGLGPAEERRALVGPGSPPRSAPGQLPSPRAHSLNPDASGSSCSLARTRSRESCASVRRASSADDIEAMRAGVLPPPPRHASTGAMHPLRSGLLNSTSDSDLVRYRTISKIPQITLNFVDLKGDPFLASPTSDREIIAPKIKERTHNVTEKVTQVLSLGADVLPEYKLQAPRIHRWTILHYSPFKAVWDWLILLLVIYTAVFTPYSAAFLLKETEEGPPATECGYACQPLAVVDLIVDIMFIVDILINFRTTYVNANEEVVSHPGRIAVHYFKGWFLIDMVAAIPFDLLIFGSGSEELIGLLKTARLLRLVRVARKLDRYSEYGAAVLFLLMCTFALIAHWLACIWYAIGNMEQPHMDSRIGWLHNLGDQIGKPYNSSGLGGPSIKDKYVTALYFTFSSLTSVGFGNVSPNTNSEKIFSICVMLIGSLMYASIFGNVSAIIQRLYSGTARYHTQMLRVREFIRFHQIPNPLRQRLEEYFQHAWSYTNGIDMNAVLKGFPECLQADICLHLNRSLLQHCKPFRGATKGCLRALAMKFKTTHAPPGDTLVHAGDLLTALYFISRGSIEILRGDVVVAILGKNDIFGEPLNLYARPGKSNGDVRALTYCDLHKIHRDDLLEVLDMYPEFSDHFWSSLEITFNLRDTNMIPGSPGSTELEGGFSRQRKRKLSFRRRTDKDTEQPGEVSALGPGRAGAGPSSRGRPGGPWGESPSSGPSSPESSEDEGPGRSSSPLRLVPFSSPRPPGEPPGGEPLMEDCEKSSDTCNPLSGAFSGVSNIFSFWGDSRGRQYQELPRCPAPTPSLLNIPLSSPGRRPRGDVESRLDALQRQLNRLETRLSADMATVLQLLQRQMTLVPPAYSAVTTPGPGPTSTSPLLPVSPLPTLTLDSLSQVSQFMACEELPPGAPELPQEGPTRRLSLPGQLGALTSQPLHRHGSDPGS
Test: Inhibition of hERG at 10 uM relative to control
Assay type: toxicity
Conditions: not given

Row | Compound | inhibition at 10 µM [%]
43 | CC(C)(C)c1sc2ncnc(Oc3ccccc3OC(F)(F)F)c2c1-c1ccc(Cl)c(Cl)c1 | 50

System: not listed separately
Test: Drug metabolism in human liver microsomes assessed as CYP450 mediated oxidation of parent compound measured after 60 mins by UPLC analysis
Assay type: ADME, Microsome
Conditions: 1 h

Row | Drug metabolism | Compound
44 | Metabolite_Detected | Cc1sc2ncnc(Oc3ccccc3F)c2c1C

System: not listed separately
Test: Metabolic stability in mouse microsome assessed as compound remaining measured after 30 min in presence of NADPH regenerating system by LC-MS/MS analysis
Assay type: ADME, Liver
Conditions: microsomes, 0.5 h

Row | Compound | Stability [%]
45 | CC(C)(C)c1sc2ncnc(Oc3ccccc3F)c2c1-c1ccc(F)cc1 | 7
46 | Fc1ccccc1Oc1ncnc2scc(C(F)(F)F)c12 | < 5
47 | CC(C)(C)c1sc2ncnc(Oc3ccccc3OC(F)(F)F)c2c1-c1ccc(Cl)c(Cl)c1 | 58

Next, values leading:

Row | Stability [%] | Compound
48 | 14 | CC(C)(C)c1sc2ncnc(Oc3ccccc3F)c2c1-c1ccccc1
49 | < 5 | CC(C)(C)c1cc2c(Oc3ccccc3F)ncnc2s1
50 | 28 | CC(C)(C)c1sc2ncnc(Oc3ccccc3OC(F)(F)F)c2c1-c1ccc(F)cc1
51 | < 5 | Cc1sc2ncnc(Oc3ccccc3F)c2c1C

Target: T2, Mas-related G-protein coupled receptor member X1
Test: Positive allosteric modulator activity at human MRGPRX1 transfected in HEK293 cells assessed as maximal efficacy in presence of BAM8-22 by Fulo4AM dye based FLIPR assay relative to control
Assay type: cell-based
Conditions: filed as positive allosteric modulator

Row | Compound | Emax [%]
52 | Fc1ccccc1Oc1ncnc2sccc12 | 95
53 | CC(C)(C)c1sc2ncnc(Oc3ccccc3F)c2c1-c1ccc(F)cc1 | 145
54 | Fc1ccccc1Oc1ncnc2scc(C(F)(F)F)c12 | 94
55 | CC(C)(C)c1sc2ncnc(Oc3ccccc3OC(F)(F)F)c2c1-c1ccc(Cl)c(Cl)c1 | 114

Continued, values first:

Row | Emax [%] | Compound
56 | 83 | Cc1sc2ncnc(Oc3ccc(F)cc3)c2c1C
57 | 95 | CC(C)(C)c1sc2ncnc(Oc3ccccc3F)c2c1-c1ccccc1
58 | 105 | CC(C)(C)c1cc2c(Oc3ccccc3F)ncnc2s1
59 | 143 | CC(C)(C)c1sc2ncnc(Oc3ccccc3OC(F)(F)F)c2c1-c1ccc(F)cc1
60 | 112 | Cc1sc2ncnc(Oc3ccccc3F)c2c1C
